Results pooled from the literature.
Protocols differ between the studies behind these lines.
Target: Activin receptor type-1-like (ACVRL1, Homo sapiens, UniProt P37023)

COc1cnc(Nc2cccc(S(N)(=O)=O)c2)nc1N1CCN(c2ccccc2)CC1
remaining binding (binding, competition with immobilised ligand; 1 µM): 98%

O=C(NCC1CCOCC1)c1n[nH]cc1NC(=O)c1c(F)cccc1F
remaining binding (binding, competition with immobilised ligand; 1 µM): 94%

COc1ccnn2ncc(-c3ccnc(N(C)C)n3)c12
remaining binding (binding; 1 µM): 100%

CCN1CCN(Cc2ccc(C(=O)Nc3ccc(C)c(Oc4ccc5c(c4)CC(=O)N5)c3)cc2C(F)(F)F)CC1
remaining binding (binding, competition with immobilised ligand; 1 µM): 100%

CN(C)c1ncc(F)c(-c2cnn3ncccc23)n1
remaining binding (binding; 1 µM): 100%

C[C@@H](c1ccc(-n2cnc3c(N)ncnc32)cc1)N1CCc2nn(C)c(Cc3ccccc3)c2C1=O
remaining binding (binding, competition with immobilised ligand; 0.1 µM): 66%

CN(CCCC(F)(F)F)c1nccc(-c2cnn3ncccc23)n1
remaining binding (binding; 1 µM): 68%

CCc1ccccc1C(=O)Nc1n[nH]c2c(C)c(F)c(C3C(C#N)=C(C)N(C)C(C)=C3C#N)cc12
remaining binding (binding, competition with immobilised ligand; 1 µM): 75%

C[C@@H]1CCN(c2nccc(-c3cnn4ncccc34)n2)C1
remaining binding (binding; 1 µM): 100%

COc1ncc2cc3ccccc3nc2c1C#N
remaining binding (binding, competition with immobilised ligand; 5 µM): 93%

CC1=C(C#N)[C@@H](c2ccc3[nH]nc(C)c3c2)C(C#N)=C(c2ccc(Cl)cc2)N1
remaining binding (binding, competition with immobilised ligand; 1 µM): 79%

O=C(NCCCN1CCOCC1)c1ccc(Nc2nccc(-c3cc4ccccc4s3)n2)cc1
remaining binding (binding, competition with immobilised ligand; 1 µM): 100%

CC1=C(C#N)C(c2ccc3c(c2)c(NC(=O)c2ccccc2C)nn3C)C(C#N)=C(C)N1
remaining binding (binding, competition with immobilised ligand; 1 µM): 97%

N[C@H]1CCN(c2nccc(-c3cnn4ncccc34)n2)C1
remaining binding (binding; 1 µM): 97%

O=C(c1ccc(Nc2nccc(-c3cc4ccccc4s3)n2)cc1)N1CCC(N2CCCC2)CC1
remaining binding (binding, competition with immobilised ligand; 1 µM): 100%

CN(c1nccc(-c2cnn3ncccc23)n1)C1CC1
remaining binding (binding; 1 µM): 76%

CN(C)CC#Cc1ccc(OCCCc2sc(N3CCc4cccc(C(=O)Nc5nc6ccccc6s5)c4C3)nc2C(=O)O)c(F)c1
remaining binding (binding, competition with immobilised ligand; 1 µM): 82%

O=C(c1ccc(Nc2ncc(Cl)c(-c3ccc(Cl)s3)n2)cc1)N1CCC(N2CCCC2)CC1
remaining binding (binding, competition with immobilised ligand; 1 µM): 100%

CCCCN(CCCC)C(=O)CN1C[C@@H](c2cc(OC)c3c(c2)OCO3)[C@H](C(=O)O)[C@H]1CC(C)(C)CCC
remaining binding (cell-free assay, competition with immobilised ligand; 1 µM): 99.4%

CC1CCCN1c1nccc(-c2cnn3ncccc23)n1 (stereo not shown)
remaining binding (binding; 1 µM): 89%

Cc1c[nH]c2nccc(Oc3c(F)cc(Nc4cc(Cl)nc(N)n4)cc3F)c12
remaining binding (cell-free assay, competition with immobilised ligand; 0.1 µM): 100%

FC(F)(F)Oc1cccc(-c2cnc3ccc(-c4ccncc4)nn23)c1
remaining binding (cell-free assay, competition with immobilised ligand; 5 µM): 85%
